This is a sample that favours compounds with a hit; in the whole collection about 1% have one here.
FXN GAA850 act: FXN promoter activators, primary screen, cell-based, luciferase luminescence, HEK293 lucGAA850; HEK293 lucGAA850 FXN promoter luciferase reporter, 24 h; percent of 10 µM SAHA response; activation, % at 6 µM; AID 540364, 2011; actives 0.56% (n = 360,000);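 active means activation above the average of all compounds screened plus 3 SD, cutoff fixed separately per campaign, cut at about 7.5% in these data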
CaV13 FRET inh: Primary screen for inhibitors of IQ motif and Ca2+-dependent inactivation inhibitor domain binding in CACNA1D, Förster resonance energy transfer in living cells, … | actives 0.098% (n = 340,000) | inhibition, % at 12.3 µM | AID 743397 | HEK cells, CFP/YFP FRET ICDI-IQ, plate reader, 10 min; percent FRET-ratio fall versus neutral wells;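 active means mean replicate inhibition of at least 30% and at least 1% of replicates passing that level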
GSIS activator: GLuc luminescence reporter in INS-1E cells, primary screen for activators of glucose-dependent secretion of insulin; INS-1E GLuc reporter insulin secretion, 2-3 h; activation, % at 16.6 µM; actives 0.61% (n = 370,000); AID 743287, 2014;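 active means lowest replicate activation of at least 40%, so every replicate reaches that level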
Xi reactivation: activators of inactive X chromosome reactivation, primary screen, imaging, XiGFP fibroblasts, GFP high-content imaging, set 2; activation, % at 7.58 µM; actives 0.055% (n = 360,000); XiGFP mouse fibroblasts, % GFP-positive cells imaging, 3 d; cells co-treated with 5-aza-dC sensitizer; scaled so ellipticine positive control = 100%;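 active means mean normalized replicate activation at least 10% and every replicate at or above 10%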
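Schedule: 3 d treatment, 15 min room-temperature fixation; system: 68-5-11 XiGFP fibroblast line; buffer or medium: DMEM plus 5-aza-dC sensitizer; control set: ellipticine 6 µM positive control; compound: one concentration, pinned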
Hits are given with their value; - = inactive; ? = inconclusive; . = no result shown; + = active, no number.

SMILES	FXN GAA850 act	CaV13 FRET inh	GSIS activator	Xi reactivation
COc1ccc(C=C2C(=O)OC(C)(C)OC2=O)cc1OC	-	-	-	-
C[C@@H]1CCCCO[C@@H](CN(C)S(=O)(=O)c2cccs2)[C@H](C)CN([C@@H](C)CO)C(=O)c2cc(NC(=O)Nc3ccc(C(F)(F)F)cc3)ccc2O1	.	.	-	-
C[C@@H]1CN([C@H](C)CO)C(=O)c2cc(NS(C)(=O)=O)ccc2O[C@@H](C)CCCCO[C@@H]1CN(C)C(=O)C1CCCCC1	.	.	-	-
Fc1ccc(-c2csc(-c3cccnc3)n2)cc1F	-	-	-	-
O=[N+]([O-])c1ccc2c(c1N1CCCCC1)=NC1(CCCCC1)[N+]=2[O-]	-	-	-	-
COc1ccc2c(c1)c(/C=N/Nc1nc3ccccc3[nH]1)c(C)n2C	-	-	-	17
Cc1oc(-c2ccccc2)nc1C(=O)OCC(=O)NCc1ccccc1	-	-	-	-
COc1ccc(S(=O)(=O)N2CCCCC2)cc1NC(=O)C1CCCO1 (configuration not stated)	-	-	-	-
CCCCN(C)C1=CC2=CC(=C(C#N)C#N)CCC2CC1 (configuration not stated)	-	-	-	?
Cc1ccc(NC(=O)CC2S/C(=N/N=C/c3c[nH]c4ccccc34)NC2=O)cc1 (configuration not stated)	-	-	60	.
COCCn1c(SCC(=O)NCC(c2ccccc2)N(C)C)nc2sc3c(c2c1=O)CCC3 (configuration not stated)	-	-	-	-
COc1ccc(/C=C2\C(=O)OCc3cc(OC)c(OC)cc32)cc1OC	-	-	103	-
CC1CCC(C(C)C)C(OC(=O)C[n+]2cc(-c3ccc(Cl)cc3)n3c2CCCCC3)C1 (configuration not stated)	-	-	110.6	-
N#C/C(=C/c1ccc(-c2ccc(S(N)(=O)=O)cc2)o1)C(=O)Nc1ccccc1	-	-	116	-
Cc1ccc(N2C(=O)NC(NC(=O)C(C)(C)C)(C(F)(F)F)C2=O)cc1C (configuration not stated)	-	-	.	-
C[C@@H]1CN([C@H](C)CO)C(=O)c2cccc(NC(=O)C3CC3)c2O[C@H]1CN(C)S(=O)(=O)c1ccccc1	.	.	-	-
Cc1cccc2[nH]c3c(N4CC=C(c5ccc(F)cc5)CC4)ncnc3c12	-	-	40.8	-
O=C(NCc1nnnn1-c1ccc(F)cc1)C(=O)c1c[nH]c2ccccc12	-	-	-	-
CCN(Cc1ccccc1)C(=O)c1cccnc1	-	-	-	-
Cc1ccccc1Nc1c(-c2ccncc2)nc2ccc(Cl)cn12	-	-	40.1	-
COc1ccccc1NS(=O)(=O)c1cc(N)ccc1N1CCCCC1	-	-	-	-
CCOc1ccc(CCNC(=O)CSC(=S)N2CCCC2)cc1OCC	-	-	41	-
C/C=C1\COC(C(=O)NCc2cccc(OC)c2OC)(C(F)(F)F)C=C1C=C1CCCCC1 (configuration not stated)	-	-	73	-
CCC(=O)Nc1ccc2c(c1)OC[C@@H](C)N(Cc1ccncc1)C[C@H](C)[C@H](OC)CN(C)C2=O	.	.	-	-
O=C1NC(c2ccccc2)c2c(-c3ccccc3)n[nH]c21 (configuration not stated)	.	-	54	-
SMILES	FXN GAA850 act	CaV13 FRET inh	GSIS activator	Xi reactivation
CCCN(C)C[C@@H]1Oc2ncc(-c3ccccc3F)cc2C(=O)N([C@H](C)CO)C[C@@H]1C	.	.	-	-
CCCCc1ccc(NC(=S)NCCc2ccc(F)cc2)cc1	-	-	46	-
COc1ccc(CNC(=O)C[C@H]2CC[C@@H](NC(=O)c3cccc(F)c3)[C@H](CO)O2)cc1	.	.	-	-
Cc1ccc2nc(Cl)nc(-c3ccccc3)c2c1	-	-	51.3	-
COc1cc(NC(=O)c2c(-c3ccccc3Cl)noc2C)c2ncccc2c1	-	-	51	-
COc1ccc(S(=O)(=O)Nc2ccc3c(c2)C(=O)N([C@H](C)CO)C[C@H](C)[C@H](CN(C)CC2CC2)OCCCC[C@@H](C)O3)cc1	.	.	-	-
O=C1CSC(c2cccc([N+](=O)[O-])c2)N1Cc1ccccc1 (configuration not stated)	-	-	-	-
CCOC(=O)c1ccc(NC(=O)c2ccccc2[N+](=O)[O-])cc1	-	-	-	-
CCOC(=O)c1cc([N+](=O)[O-])c([N+](=O)[O-])cc1NC(C)=O	-	-	61	-
CCCNC(=O)N1[C@H](CNC(=O)CC)[C@@H](c2ccc(C3=CCCC3)cc2)[C@@H]1CO	.	.	-	-
CN1C(=O)c2cc(NC(=O)Cc3cccs3)ccc2OC[C@@H]2O[C@@H](CC(=O)O)CC[C@H]21	.	.	-	-
O=C(COc1ccccc1)Nc1sc2c(c1C(=O)NCc1cccnc1)CCCC2	-	.	92	.
O=C(COC(=O)c1cc(S(=O)(=O)N2CCCCC2)ccc1N1CCOCC1)c1ccccc1Cl	-	64.1	-	-
CCCCN(CC)CCNC(=O)c1cc2c(-c3ccc(Cl)cc3)nn(C)c2s1	-	-	67	-
Cc1ccccc1-c1noc(-c2cccs2)n1	-	-	-	-
CC(C)(C)c1csc(N/N=C/c2ccc(O)cc2)n1	-	64.3	-	-
CCC(C)(C)c1ccc(OCCCC[n+]2ccc(C)cc2)c(C(C)(C)CC)c1	.	-	560	-
Cc1ccc2nc3c(cc(C(=O)NCc4ccccc4)c(=N)n3CCCn3ccnc3)c(=O)n2c1	-	+	-	-
Oc1cccc(/C=C/c2ccc3cccc(O)c3n2)c1	-	-	-	-
O=C(c1cccs1)N(Cc1ccc(Cl)cc1)C1CCS(=O)(=O)C1 (configuration not stated)	-	-	48	-
Cc1cc(NC(=O)CSc2nc3sc4c(c3c(=O)n2C)CCCC4)no1	-	-	152.3	.
N#C[C@@H]1[C@@H](c2ccc(/C=C/c3ccccc3)cc2)[C@@H](CO)N1C(=O)C1CCC1	.	.	-	-
Cc1ccc2nc(-c3ccccc3)cn2c1	-	-	.	.
O=[N+]([O-])c1cccc(-c2nc3ccccc3s/c2=N/O)c1	-	-	82	-
C[C@H](CO)N1C[C@H](C)[C@@H](CN(C)C(=O)c2ccccc2)OCCCC[C@H](C)Oc2ccc(NC(=O)NC3CCCCC3)cc2C1=O	.	.	-	-
